The source made the active and inactive calls. The calls are words filed in the database; no cut-off is given here.
Experiments:
Nannizzia gypsea = assay: Antifungal activity against Microsporum gypseum ATCC 24102 assessed as growth inhibition at 10 mg/mL by bioautographic agar overlay method; format: functional, organism-based
How it was run: (§1)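 Samples at 10 mg/mL spotted on silica gel TLC plates, overlaid with a thin Sabouraud agar film inoculated 50:1 with fresh-culture suspension at 10^6 cells or spores/mL. Incubation time and conditions were set per fungus. Growth-free zones around spots scored qualitatively. Same plate carried DMSO 1% negative control plus amphotericin B and ketoconazol controls.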

Splenic lymphocyte = assay: Immunosuppressive activity against C57Bl/6 mouse splenic lymphocytes assessed as cell viability at 200 nM after 72 hrs by MTT assay; format: functional
How it was run: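 Spleens from male 18-week-old C57Bl/6 mice were teased through a strainer, washed in RPMI and resuspended in RPMI with 10% FBS. Cells were counted by trypan blue and cultured in triplicate at 37 °C for 72 h with vehicle (medium, 0.1% DMSO), 10% DMSO or compound at 200 nM. MTT was added for 2 h, formazan dissolved in DMSO and read at 570 nm. Viability taken as % of vehicle after blank subtraction. Three animals.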

Cryptococcus neoformans = assay: Antifungal activity against Cryptococcus neoformans ATCC 14116 assessed as growth inhibition at 10 mg/mL by bioautographic agar overlay method; format: functional, organism-based; how it was run: as §1
Trichophyton rubrum = assay: Antifungal activity against Trichophyton rubrum ATCC 28188 assessed as growth inhibition at 10 mg/mL by bioautographic agar overlay method; format: functional, organism-based; how it was run: as §1
Candida parapsilosis = assay: Antifungal activity against Candida parapsilosis ATCC 22919 assessed as growth inhibition at 10 mg/mL by bioautographic agar overlay method; format: functional, organism-based; how it was run: as §1
Candida albicans = assay: Antifungal activity against Candida albicans ATCC 90022 assessed as growth inhibition at 10 mg/mL by bioautographic agar overlay method; format: functional, organism-based; how it was run: as §1
Nakaseomyces glabratus = assay: Antifungal activity against Candida glabrata ATCC 15126 assessed as growth inhibition at 10 mg/mL by bioautographic agar overlay method; format: functional, organism-based; how it was run: as §1
[1] = Immunosuppressive activity against C57Bl/6 mouse splenic lymphocytes assessed as concanavalin A-induced cell proliferation at > 0.002 nM incubated for 1 hr prior to concanavalin A challenge measured after 48 hrs by resazurin reduction assay relative to control; format: functional, Splenic lymphocyte; design: scale not given: the % may be the effect or the level left
How it was run: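 Splenocytes from male C57Bl/6 mice were plated at 1×10^6 cells/mL, 37 °C, 5% CO2. Compounds at 0.002–200 nM were added for 1 h, then cells were incubated with or without concanavalin A (0.5 µg/mL) for 48 h. Resazurin 0.01% was added for 24 h, then OD read at 570 and 600 nm and proliferation taken as the difference. Compared with ConA plus vehicle. Three animals in triplicate.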

[2] = test system: Trichophyton mentagrophytes; assay: Antifungal activity against Trichophyton mentagrophytes ATCC 9533 assessed as growth inhibition at 10 mg/mL by bioautographic agar overlay method; format: functional, organism-based; how it was run: as §1

Structure (SMILES)	growth inhibition (GI) (Nannizzia gypsea)	Activity (Splenic lymphocyte)	growth inhibition (GI) (Cryptococcus neoformans)	growth inhibition (GI) (Trichophyton rubrum)	growth inhibition (GI) (Candida parapsilosis)	growth inhibition (GI) (Candida albicans)	growth inhibition (GI) (Nakaseomyces glabratus)	Activity [1]	growth inhibition (GI) [2]
C#Cc1ccc(-c2cn([C@@H]3C=C(Br)[C@@H](O)[C@@H](O)[C@@H]3O)nn2)cc1	inactive	inactive	inactive	inactive	Active	inactive	inactive	<=30%	inactive
C#Cc1cccc(-c2cn([C@H]3C=C(Br)[C@@H](O)[C@@H](O)[C@@H]3O)nn2)c1	inactive	inactive	inactive	inactive	inactive	inactive	inactive	<=30%	inactive
O[C@H]1[C@H](O)[C@H](n2cc(-c3cccc(-c4cn([C@H]5C=C(Br)[C@@H](O)[C@@H](O)[C@@H]5O)nn4)c3)nn2)C=C(Br)[C@H]1O (mixture of isomers)	inactive	inactive	inactive	inactive	inactive	inactive	Active	<=30%	Active
O[C@H]1[C@H](O)[C@H](n2cc(-c3ccc(-c4cn([C@@H]5C=C(Br)[C@@H](O)[C@@H](O)[C@@H]5O)nn4)cc3)nn2)C=C(Br)[C@H]1O	inactive	inactive	inactive	inactive	Active	inactive	inactive	<=30%	inactive
O[C@H]1[C@H](O)[C@H](n2cc(-c3ccc(-c4cn([C@H]5C=C(Br)[C@@H](O)[C@@H](O)[C@@H]5O)nn4)cc3)nn2)C=C(Br)[C@H]1O (mixture of isomers)	inactive	inactive	inactive	inactive	inactive	inactive	inactive	<=30%	inactive
O[C@H]1[C@H](O)[C@@H](n2cc(-c3ccc(-c4cn([C@H]5C=C(Br)[C@@H](O)[C@@H](O)[C@@H]5O)nn4)cc3)nn2)C=C(Br)[C@H]1O	Active	inactive	inactive	Active	inactive	inactive	inactive	<=30%	inactive
O[C@H]1[C@H](O)[C@@H](n2cc(-c3cccc(-c4cn([C@H]5C=C(Br)[C@@H](O)[C@@H](O)[C@@H]5O)nn4)c3)nn2)C=C(Br)[C@H]1O	inactive	inactive	inactive	inactive	inactive	inactive	inactive	<=30%	inactive
C#Cc1ccc(-c2cn([C@H]3C=C(Br)[C@@H](O)[C@@H](O)[C@@H]3O)nn2)cc1	inactive	inactive	inactive	inactive	inactive	inactive	inactive	<=30%	inactive
C#Cc1cccc(-c2cn([C@@H]3C=C(Br)[C@@H](O)[C@@H](O)[C@@H]3O)nn2)c1	inactive	inactive	inactive	inactive	Active	inactive	inactive	<=30%	inactive
O[C@H]1[C@H](O)[C@H](n2cc(-c3cccc(-c4cn([C@@H]5C=C(Br)[C@@H](O)[C@@H](O)[C@@H]5O)nn4)c3)nn2)C=C(Br)[C@H]1O	inactive	inactive	inactive	inactive	inactive	inactive	inactive	<=30%	inactive

From ChEMBL document CHEMBL2396559, “Synthesis and preliminary biological evaluation of a compound library of triazolylcyclitols” (2013)
